Screening data: PubChem, several laboratories
Runt-CBFb FRET: inhibitors of human RUNX1 Runt domain binding to CBFb; Q01196+Q13951; Cerulean-Runt/Venus-CBFb FRET ratio 530/480, 1 h; inhibition, % at 20 µM; actives 0.46% (n = 220,000); AID 1496;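 active = inhibition over about 50% at 20 µM in the single-dose screen, limit read from the data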;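 note: 0% = DMSO wells and 100% = excess unlabeled CBFb competitor control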
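Doses: 20 µM compound in 1% DMSO | Material: Cerulean-labeled Runt domain protein | Amount: Each fluorescent fusion protein 100 nM | Schedule: Two 1 h room-temperature incubations shielded from light | Measured by: FRET fluorescence | Evaluation: Loss of energy transfer signal | Controls: Unlabeled CBFb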
RanGTP-Impb inh: disruptors of Ran-importin-beta complex formation – biochemical, FRET, CFP-Ran, YFP-importin-beta, homogeneous, primary screen | actives 1.1% (n = 300,000) | cell-free CFP-Ran/YFP-importin-beta FRET ratio | inhibition, % (test concentration not listed);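 active = more than half of the replicate wells show a fall in the fluorescence ratio signal beyond about 16%, limit read from the data, passing the limit was not always enough; inconclusive = exactly half of the replicate wells pass the set limit; inactive = fewer than half of replicates pass the limit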;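 note: 0% = DMSO wells and 100% = Ran loaded with GDP instead of GTP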
Wee1 stabilizer: inhibitors of human Wee1 degradation | P30291 | HeLa Luc-Wee1K328M stability, luciferase luminescence; 100% = proteasome inhibitor MG132 effect | reporter increase, % at 5 µM | actives 1.2% (n = 220,000) | AID 1321;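 active = activation above the mean of all tested compounds plus 3 SD, set per screening run, cut at about 8.8% in these data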;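 note: cells exposed to compound for 20 h before luminescence read; 0% = DMSO alone and 100% = MG132 at 30 µM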
Runt-SMMHC FRET: blocks binding of human RUNX1 Runt domain to CBFb-SMMHC; Cerulean-Runt/Venus-CBFb-SMMHC FRET ratio 530/480, 1 h; inhibition, % at 20 µM; actives 0.74% (n = 220,000);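 active = mean inhibition across duplicate retests at 20 µM reaching about 50%, limit read from the data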;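 note: 0% = DMSO wells and 100% = wells with excess untagged CBFb-SMMHC; inhibitors lower the FRET ratio by blocking Runt binding to CBFb-SMMHC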
PHOSPHO1 block: blocks human PHOSPHO1 phosphatase activity. recombinant PHOSPHO1, absorbance phosphatase assay. actives 1.1% (n = 290,000). inhibition, % at 13.3 µM. Q8TCT1; in the data active = inhibition above about 60%
Target sequence (Q8TCT1 whole entry, looked up): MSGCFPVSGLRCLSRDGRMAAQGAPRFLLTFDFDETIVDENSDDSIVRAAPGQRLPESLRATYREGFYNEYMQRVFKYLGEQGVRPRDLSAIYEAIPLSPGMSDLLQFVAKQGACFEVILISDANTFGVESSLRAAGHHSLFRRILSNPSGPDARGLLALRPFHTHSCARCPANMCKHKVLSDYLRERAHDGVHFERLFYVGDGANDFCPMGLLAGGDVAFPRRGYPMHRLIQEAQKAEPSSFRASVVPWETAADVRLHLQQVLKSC
Efa HMGR inh: inhibitors of class II HMG-CoA reductase from Enterococcus faecalis. inhibition, % at 10 µM. purified E. faecalis HMGR, NADPH absorbance 340 nm kinetic. AID 1066. actives 0.41% (n = 190,000);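 active = inhibition above a set limit, the median over all tested compounds plus 3 SD, cut at about 9.5% in these data; inconclusive = no clear call, values can overlap the other calls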;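 note: enzyme runs in reverse so mevalonate oxidation gives rising NADPH absorbance; 0% = complete reaction with DMSO and 100% = background rate lacking mevalonate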
* marks the source's active call; other numbers are inactive results; ? = inconclusive; nt = no result given. Only some compounds are listed: those with a hit (about 3.4% of all), similar ones and a draw of the others.

SMILES	Runt-CBFb FRET	RanGTP-Impb inh	Wee1 stabilizer	Runt-SMMHC FRET	PHOSPHO1 block	Efa HMGR inh
CC(C)C(NS(=O)(=O)c1ccccc1)C(=O)N1CCCC1 (stereo unspecified)	nt	10	nt	nt	5	nt
Cc1nc2nc(-c3ccc(Cl)cc3)cn2nc1C	61*	78*	-1	57*	11	1
CCc1ccccc1NC(=O)/C(C#N)=C\c1ccc(Sc2ccccc2)o1	-6	16*	-1	-28	1	1
CSc1ccccc1NC(=O)c1cc2c(=O)n3ccccc3nc2s1	nt	71*	nt	nt	53	nt
COc1cc(/C=C(\C#N)C(=O)NC(C)C)cc(Cl)c1O	33	-3	5	63*	2	-2
COC(=O)c1n[nH]c2ccccc12	0	24*	0	7	9	1
Cc1ccc2c(c1)C(N1CCCC1=O)CC(c1ccco1)N2 (stereo unspecified)	23	-2	2	8	76*	4
Cc1ccn2cc(C(=O)Nc3nnc(C)s3)nc2c1	0	0	8.9*	6	10	-1
CC1=C(C(=O)OCC(C)C)C(c2cccs2)NC(=S)N1 (stereo unspecified)	8	2	1	2	-12	-5
Cc1nc2sc(C(c3cccs3)N3CCN(c4cccc(Cl)c4)CC3)c(O)n2n1 (stereo unspecified)	-6	0	11*	-3	-7	-3
CSc1ccc(CCNC(=O)Cn2ncc3c([nH]c4ccccc43)c2=O)cc1	nt	1	nt	nt	32	nt
CCc1ccc(-c2cnc3nc[nH]c(=O)c3n2)cc1	nt	15*	nt	nt	nt	nt
O=C(O)c1ccc(N=c2oc3cc(O)ccc3cc2C(=O)NCc2ccccc2)cc1	4	169*	4	88*	28	0
O=C1Nc2ccc(S(=O)(=O)NCC3CCCO3)c3cccc1c23 (stereo unspecified)	16	-3	-2	22	27	2
CCC1CCCCN1C(=O)COc1ccc(N(C)S(=O)(=O)c2ccc(C)cc2)cc1 (stereo unspecified)	nt	1	nt	nt	24	nt
CN1CCN(c2oc(-c3ccccc3F)nc2S(=O)(=O)c2ccc(Cl)cc2)CC1	nt	-1	nt	nt	51	nt
COc1ccc(CSC2=CS(=O)(=O)c3ccccc3N2)cc1	-1	2	9.7*	0	37	-1
COc1ccc(S(=O)(=O)Nc2cc(Sc3ncn[nH]3)c(O)c3ccccc23)cc1	31	nt	-2	52	98*	1
O=C1SC(c2ccccc2)=N/C1=C/c1ccco1	8	0	-2	-14	73*	-6
CCOC(=O)c1c(NC(=S)Nc2ccc(C)cc2)sc2c1CCC2	6	1	-2	9	6	-2
CN(C)c1ccnc2sc(C(N)=O)c(N)c12	6	0	0	-3	61*	1
COc1ccc(-c2cc(C(F)(F)F)n3nc(C(=O)NCCCN4CCOCC4)cc3n2)cc1	10	6	10*	28	33	-10
Cn1c(=O)n(-c2ccccc2)c(=O)c2c3c(sc21)COC(C)(C)C3	-1	1	1	2	16	-3
Cc1ccc(NC(=O)CSc2nccn2C)cc1F	nt	-2	nt	nt	-1	nt
COC(=O)C(C)(C)ONC(=O)Nc1ccc([N+](=O)[O-])cc1	1	?	2	0	61*	0
SMILES	Runt-CBFb FRET	RanGTP-Impb inh	Wee1 stabilizer	Runt-SMMHC FRET	PHOSPHO1 block	Efa HMGR inh
Cc1cc(C)c2cc(C(=O)N3CCN(c4ncccc4C(F)(F)F)CC3)[nH]c2c1	nt	-2	nt	nt	16	nt
CCCC1(C(=O)OCC)NC(c2ccc(O)cc2)C2C(=O)N(c3cccc(C(C)=O)c3)C(=O)C21 (stereo unspecified)	nt	2	nt	nt	19	nt
CCOC(=O)c1c(C)[nH]c(C)c1C(=O)CSc1nncs1	-1	0	-2	5	42	10*
COc1ccc(/C=C/C(=O)c2ccc(O)cc2)cc1	1	3	-1	6	4	0
Clc1ccc(-c2nn3c(C4COc5ccccc5O4)nnc3s2)cc1 (stereo unspecified)	25	?	0	6	92*	-6
C=CCn1c(-c2ccccc2)c[nH]c1=S	24	4	2	11	79*	-4
Cc1cccc2cc(COC(=O)c3cccnc3)c(=O)[nH]c12	-3	1	4	2	78*	2
O=C(CNC(=O)c1ccc2c(c1)OCCO2)N/N=C/c1ccc(O)cc1O	4	3	-1	0	-1	-3
O=C(Nc1cccc(NC(=O)c2ccco2)n1)c1ccco1	nt	0	nt	nt	nt	nt
COc1ccc(OC)c(/C=C2\SC(=S)N(C(C(=O)O)c3ccccc3)C2=O)c1 (stereo unspecified)	-91	-31	9.7*	-211	45	nt
Cc1cccc(NC(=O)CN2CCSc3ccccc32)c1	-1	-3	-3	0	-19	13*
O=C(Nc1cccc(O)c1)N1CCOCC1	2	-2	3	9	-30	-4
CCOC(=O)c1c(S(=O)(=O)NCC(=O)NCc2ccc(C)cc2)c(C)n(C)c1C	nt	-1	nt	nt	24	nt
COc1ccc(-n2cnnc2SCc2ncc(-c3ccccc3)o2)cc1	1	-2	-1	5	-11	-2
O=C1/C(=C\c2cccc([N+](=O)[O-])c2O)SC(=S)N1Cc1ccccc1	nt	5	nt	nt	31	nt
COC(=O)c1sccc1NC(=O)c1c(Cl)cnn1C	nt	2	nt	nt	43	nt
CCOC(=O)C1=C(N)n2c(s/c(=C\c3cccnc3)c2=O)=C(C(=O)OCC)C1c1cccnc1 (stereo unspecified)	-5	nt	nt	-1	-4	nt
COc1cc(C2C(C#N)=C(N)Oc3c2ccc2ccccc32)ccc1OCC(=O)Nc1ccccc1C (stereo unspecified)	-4	-4	-1	-109	22	-3
O=[N+]([O-])c1ccc(O)c(C2=NNC(c3ccccc3F)C2)c1 (stereo unspecified)	-2	2	9.6*	-23	28	nt
CCOc1ccccc1C1C(C#N)=C(N)Oc2cc(N)ccc21 (stereo unspecified)	12	139*	-1	105*	-3	-2
COc1ccc(CCNC(=O)COc2ccc(S(=O)(=O)NC3CCCCC3)cc2Cl)cc1	-6	3	2	-1	63*	-8
CC#CC(=O)N1CCC(Oc2cccc(C(=O)NCc3ccccn3)c2)CC1	nt	-3	nt	nt	23	nt
CCOc1cc(C2C3=C(CCCC3=O)N(CC(=O)O)C3=C2C(=O)CCC3)ccc1OC	nt	-1	nt	nt	10	nt
Cc1ccc(-c2nnc(SCC(=O)N3CCCC3)o2)cc1C	-1	4	2	6	92*	-5
O=C(CSc1nc2ccccc2c(=O)n1NC(=O)c1ccccc1)c1ccc(Cl)cc1	1	5	9.3*	1	28	-1
